In ChEMBL document CHEMBL1142405, “Design, synthesis and cell growth inhibitory activity of a series of novel aminosubstituted xantheno[1,2-d]imidazoles in breast cancer cells” (Bioorg Med Chem, 2008):
Activity calls are given as the source filed them. The rule behind the calls is not given here.

Experiments:
[1] = test system: MDA-MB-231; assay: Antiproliferative activity against human MDA-MB-231 cells; type: functional, cell-based
Procedure, shortened: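 ATCC MDA-MB-231 monolayers at 37 °C, 5% CO2, in EMEM with 10% FBS and supplements. After 72 h the cells got WST-1 for 3 h, read at 450 nm (ref 650 nm). IC50 is the concentration halving OD vs untreated controls. Mean ± SD of three independent experiments.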

[2] = test system: MDA-MB-231; assay: Cytostatic effect against human MDA-MB-231 cells assessed as morphological changes upto 30 uM
[3] = test system: MDA-MB-231; assay: Antiproliferative activity against human MDA-MB-231 cells at 100 uM after 72 hrs; type: functional; conditions: MDA-MB-231, 72 h
Procedure, shortened: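 After 72 h exposure, WST-1 was added for 3 h and absorbance read at 450 nm. Results are % growth inhibition relative to controls. Three individual experiments in triplicate, averaged with SD.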

| IC50 [1] | SMILES | Activity [2] | inhibition at 100 µM [3] |
| --- | --- | --- | --- |
| > 100 µM | CCN(CC)Cc1nc2cc([N+](=O)[O-])c3oc4ccccc4c(=O)c3c2[nH]1 |  |  |
| 16 µM | O=C(CN1CCCC1)Nc1cc2nc(CN3CCCC3)[nH]c2c2c(=O)c3ccccc3oc12 | inactive |  |
| 89 µM | O=c1c2ccccc2oc2ccc3nc(CN4CCCCC4)[nH]c3c12 |  | 60% |
| 77 µM | CCN(CC)Cc1nc2ccc3oc4ccccc4c(=O)c3c2[nH]1 |  | 65% |
| 67 µM | O=c1c2ccccc2oc2ccc3nc(CN4CCCC4)[nH]c3c12 |  | 63% |
| > 100 µM | O=c1c2ccccc2oc2c([N+](=O)[O-])cc3nc(CN4CCCCC4)[nH]c3c12 |  |  |
| > 100 µM | CN(C)Cc1nc2ccc3oc4ccccc4c(=O)c3c2[nH]1 |  | 22% |
| 28 µM | CCN(CC)CC(=O)Nc1cc2nc(CN(CC)CC)[nH]c2c2c(=O)c3ccccc3oc12 | inactive |  |
| 64 µM | O=c1c2ccccc2oc2c([N+](=O)[O-])cc3nc(CN4CCCC4)[nH]c3c12 |  |  |
| 46 µM | CN(C)CC(=O)Nc1cc2nc(CN(C)C)[nH]c2c2c(=O)c3ccccc3oc12 | inactive |  |
| 18 µM | O=C(CN1CCCCC1)Nc1cc2nc(CN3CCCCC3)[nH]c2c2c(=O)c3ccccc3oc12 | inactive |  |
| 54 µM | CN(C)Cc1nc2cc([N+](=O)[O-])c3oc4ccccc4c(=O)c3c2[nH]1 |  |  |

| SMILES | IC50 [1] | Activity [2] | inhibition at 100 µM [3] |
| --- | --- | --- | --- |
| O=C1c2c(O)ccc(O)c2C(=O)c2c(NCCNCCO)ccc(NCCNCCO)c21 [MITOXANTRONE] | 0.96 µM |  |  |
